Source: ChEMBL document CHEMBL1142101, “Cytotoxic diterpenoids from the bark of Pseudolarix kaempferi and their structure-activity relationships” (J Nat Prod, 2007)

How the values were obtained:
[1] = Cytotoxicity against human Bel7402 cells after 48 hrs by MTT assay; type: cell-based, Bel-7402; details: for Activity: human, bel-7402, 48 h
Summary of the method: (§1)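 Cells seeded in 96-well plates and exposed to serial dilutions of test compound spanning 10-2 to 102 µM. Incubated 48 h at 37 °C in humidified air with 5% CO2. Growth inhibition read by MTT. IC50 taken as the concentration (µM) giving 50% inhibition of cell growth.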

HL-60 = test: Cytotoxicity against human HL60 cells after 48 hrs by MTT assay; type: cell-based; details: for Activity: human, hl-60, 48 h; for IC50: Homo sapiens, HL-60, 48 h; summary of the method: as §1
[2] = Cytotoxicity against human BGC823 cells after 48 hrs by MTT assay; type: cell-based, BGC-823; details: for Activity: human, bgc-823, 48 h; for IC50: Homo sapiens, BGC-823, 48 h; summary of the method: as §1
[3] = Homo sapiens, Bel-7402, 48 h, read-out: IC50

## COC(=O)C1=CC[C@@]23CC[C@@H]([C@@](C)(/C=C/C=C(\C)C(=O)OCC(O)CO)OC2=O)[C@@]3(O)CC1 (stereo partly drawn)
[1]
  Activity: Not Active
HL-60
  Activity: Not Active
[2]
  Activity: Not Active

## CC1=CC[C@@]23CC[C@@H]([C@@](C)(/C=C/C=C(\C)C(=O)OCC(O)CO)OC2=O)[C@@]3(O)CC1 (stereo partly drawn)
[1]
  Activity: Not Active
HL-60
  Activity: Not Active
[2]
  Activity: Not Active

## CC1=CC[C@@]23CC[C@@H]([C@@](C)(/C=C/C=C(\C)C(=O)O[C@@H]4O[C@H](CO)[C@@H](O)[C@H](O)[C@H]4O)OC2=O)[C@@]3(O)CC1
[1]; bel-7402
  IC50: Not Active
HL-60
  Activity: Not Active
[2]
  Activity: Not Active

## CC1=CC[C@@]23CC[C@@H]([C@@](C)(/C=C/C=C(\C)C(=O)O)OC2=O)[C@@]3(O)CC1 [DEACETYLPSEUDOLARIC ACID A]
[1]
  Activity: Not Active
HL-60
  Activity: Not Active
[2]
  Activity: Not Active

## O=c1[nH]cc(F)c(=O)[nH]1 [FLUOROURACIL]
[1]; [3]
  IC50: 23.2 µM
HL-60
  IC50: 0.16 µM
[2]
  IC50: 31.2 µM

## CC(=O)O[C@]12CCC(C)=CC[C@]13CC[C@H]2[C@@](C)(/C=C/C=C(\C)C(=O)O)OC3=O [PSEUDOLARIC ACID A]
[1]; [3]
  IC50: > 100 µM
HL-60
  IC50: 1.51 µM
[2]
  IC50: > 100 µM

## COC(=O)C1=CC[C@@]23CC[C@@H]([C@@](C)(/C=C/C=C(\C)C(=O)O)OC2=O)[C@@]3(OC(C)=O)CC1 [PSEUDOLARIC ACID B]
[1]; [3]
  IC50: > 100 µM
HL-60
  IC50: 0.59 µM
[2]
  IC50: > 100 µM

## CC(=O)O[C@]12CCC(C(=O)O)=CC[C@]13CC[C@H]2[C@@](C)(/C=C/C=C(\C)C(=O)O)OC3=O [PSEUDOLARIC ACID C2]
[1]
  Activity: Not Active
HL-60
  Activity: Not Active
[2]
  IC50: > 100 µM

## COC(=O)C1=CC[C@@]23CC[C@@H]([C@@](C)(/C=C/C=C(\C)C(=O)O)OC2=O)[C@@]3(O)CC1 [PSEUDOLARIC ACID C]
[1]; bel-7402
  IC50: Not Active
HL-60
  Activity: Not Active
[2]
  Activity: Not Active

## CC(=O)O[C@]12CC=C(C)C(=O)C[C@]13CC[C@H]2[C@@](C)(/C=C/C=C(\C)C(=O)O)OC3=O [PSEUDOLARIC ACID F]
[1]; [3]
  IC50: > 100 µM
HL-60
  IC50: 55.4 µM
[2]
  Activity: Not Active

## CC(=O)O[C@]12CC=C(C)[C@H](O)C[C@]13CC[C@H]2[C@@](C)(/C=C/C=C(\C)C(=O)O)OC3=O [PSEUDOLARIC ACID G]
[1]; [3]
  IC50: > 100 µM
HL-60
  IC50: 11 µM
[2]
  IC50: > 100 µM
